From ChEMBL document CHEMBL4513216, “Probing the Open Global Health Chemical Diversity Library for Multistage-Active Starting Points for Next-Generation Antimalarials” (ACS Infect Dis, 2020)

Test: Toxicity liver stage against HepG2, at 10uM
Type: cell-based
Design: test concentration 10 uM, cell line HepG2-A16-CD81EGFP
Conditions: human, HepG2-A16-CD81EGFP cells; read-out: INHIBITION
Procedure, shortened: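 Uninfected HepG2-A16-CD81EGFP cells, 3 × 10^3 per well, 1536-well, plated on prespotted compound at 10 μM final, parasite-free screening media added to match infected plates; puromycin 10 μM positive, DMSO 0.5% negative; run in parallel with 48 h PbLuc assay at 37 °C, 5% CO2; viability by CellTiter-Glo luminescence, normalized to controls.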

**Q.** Which cytotoxicity at 10 µM does the source give for `COc1cccc(CN2CCN3C(=O)NC[C@H]3C2)n1` here?
**A.** Its cytotoxicity at 10 µM is -1.45%.

**Q.** Which cytotoxicity at 10 µM does the source give for `CCCc1nnc(SCc2cc(=O)n3c4c(sc3n2)CCCC4)[nH]1` here?
**A.** The cytotoxicity at 10 µM was -1.05%.

**Q.** For `CC(C)CNc1c(NCc2ccco2)c(=O)c1=O`, which cytotoxicity at 10 µM is on record?
**A.** The cytotoxicity at 10 µM was -10.6%.

**Q.** Which cytotoxicity at 10 µM does the source give for `Cc1nc2sc(C(=O)N3CCNC(=O)C3)c(C)c2c(=O)[nH]1` here?
**A.** The cytotoxicity at 10 µM was 4.13%.

**Q.** With `O=C(Nc1cccs1)N1CC(c2nc(C3CC3)no2)C1` as the compound, how does the cytotoxicity at 10 µM read?
**A.** Its cytotoxicity at 10 µM is -0.921%.

**Q.** Which cytotoxicity at 10 µM does the source give for `Cn1cnc(C(=O)N2CC3(CCN(S(=O)(=O)c4ccccc4)C3)C2)c1` here?
**A.** Its cytotoxicity at 10 µM is 3.8%.

**Q.** Which cytotoxicity at 10 µM does the source give for `CN(C)C(=O)N1CCC2(CC(=O)N(c3ccc4c(c3)OCO4)C2)C1` (stereo unspecified) here?
**A.** Its cytotoxicity at 10 µM is 8.04%.

**Q.** For `O=C(Nc1ccccc1)C1=NOC2(CCCNC2)C1` (stereo unspecified), which cytotoxicity at 10 µM is on record?
**A.** Its cytotoxicity at 10 µM is 1.02%.

**Q.** With `Cc1noc(C2CCC3(CCN(C(=O)c4cnccn4)CC3)O2)n1` (stereo unspecified) as the compound, how does the cytotoxicity at 10 µM read?
**A.** Its cytotoxicity at 10 µM is 7.19%.

**Q.** For `COCC(=O)N1CCC2(COCc3c(C)nc(N(C)C)nc32)C1` (stereo unspecified), which cytotoxicity at 10 µM is on record?
**A.** Its cytotoxicity at 10 µM is 9.09%.

**Q.** For `O=C(NCC1CCCO1)c1nc2c(s1)CCCN2c1ncccn1` (stereo unspecified), which cytotoxicity at 10 µM is on record?
**A.** The cytotoxicity at 10 µM was -5.17%.

**Q.** For `Cc1ccc2c(ccn2CCC(=O)NC[C@@H]2CCCN3CCCC[C@H]23)c1`, which cytotoxicity at 10 µM is on record?
**A.** Its cytotoxicity at 10 µM is 2.29%.

**Q.** For `CC1=Nc2c(c(=O)[nH]n2C(C)C)C(c2ccc(F)c(F)c2)S1` (stereo unspecified), which cytotoxicity at 10 µM is on record?
**A.** Its cytotoxicity at 10 µM is -5%.

**Q.** With `O=C(NCCN1CCOCC1)c1cc(-c2ccc3c(c2)CCO3)n[nH]1` as the compound, how does the cytotoxicity at 10 µM read?
**A.** The cytotoxicity at 10 µM was -2.95%.

**Q.** With `O=C(c1cnn2c1OCCC2)N1CCN(C/C=C/c2ccccc2)CC1` as the compound, how does the cytotoxicity at 10 µM read?
**A.** Its cytotoxicity at 10 µM is 9.28%.

**Q.** With `COc1ccc(S(=O)(=O)N2CCC(S(C)(=O)=O)CC2)cc1C` as the compound, how does the cytotoxicity at 10 µM read?
**A.** The cytotoxicity at 10 µM was 2.4%.

**Q.** With `O=C(CC1CCCC1)NCCn1ccc(-c2ccccn2)n1` as the compound, how does the cytotoxicity at 10 µM read?
**A.** The cytotoxicity at 10 µM was 5.5%.

**Q.** Which cytotoxicity at 10 µM does the source give for `CCN1C(=O)CCCC12CCCN(C(=O)c1conc1C)C2` (stereo unspecified) here?
**A.** The cytotoxicity at 10 µM was 4.57%.

**Q.** Which cytotoxicity at 10 µM does the source give for `CCC(=O)N1CCCCC1c1nc(CN(C)C(C)=O)cc(N(C)C)n1` (stereo unspecified) here?
**A.** The cytotoxicity at 10 µM was -3.17%.

**Q.** Which cytotoxicity at 10 µM does the source give for `CC(=O)N[C@@H]1CN(C(=O)c2cccc(C(F)(F)F)c2)C[C@H]1O` here?
**A.** The cytotoxicity at 10 µM was 1.9%.

**Q.** With `CNc1ccc(C2CN(c3cc(C)nc(N)n3)CCO2)nc1` (stereo unspecified) as the compound, how does the cytotoxicity at 10 µM read?
**A.** The cytotoxicity at 10 µM was 4.72%.

**Q.** Which cytotoxicity at 10 µM does the source give for `CCc1nnc(Nc2cc(C)nc(C3CN(C(C)=O)CCO3)c2)s1` (stereo unspecified) here?
**A.** The cytotoxicity at 10 µM was 4.74%.

**Q.** With `CCCC(=O)N1CCCC1(C)c1nc(C)no1` (stereo unspecified) as the compound, how does the cytotoxicity at 10 µM read?
**A.** Its cytotoxicity at 10 µM is 0.79%.

**Q.** With `CNC(=O)C1CN(Cc2cc(C)on2)CCN(C2CCOCC2)C1` (stereo unspecified) as the compound, how does the cytotoxicity at 10 µM read?
**A.** Its cytotoxicity at 10 µM is 9.81%.

**Q.** With `CNC(=O)c1ccc(C2CN(CC(=O)N(C)C)CCO2)nc1` (stereo unspecified) as the compound, how does the cytotoxicity at 10 µM read?
**A.** The cytotoxicity at 10 µM was 7.15%.

**Q.** Which cytotoxicity at 10 µM does the source give for `Cc1ccn(CCNC(=O)C2(C)CC(c3ccccc3)=NO2)n1` (stereo unspecified) here?
**A.** Its cytotoxicity at 10 µM is 8.46%.

**Q.** With `COCCN1CCCC1(C)c1nc(C)cc(N)n1` (stereo unspecified) as the compound, how does the cytotoxicity at 10 µM read?
**A.** The cytotoxicity at 10 µM was -3.73%.

**Q.** Which cytotoxicity at 10 µM does the source give for `C[C@]1(O)CCN(Cc2ncccc2F)C[C@@H]1Oc1cccc(F)c1` here?
**A.** The cytotoxicity at 10 µM was -1.37%.

**Q.** For `Cc1cccnc1Nc1nccc(C2CN(CC(N)=O)C2)n1`, which cytotoxicity at 10 µM is on record?
**A.** The cytotoxicity at 10 µM was -34.3%.

**Q.** For `CC(=O)N1CCCC(c2ccc(N3CCOCC3)cn2)C1` (stereo unspecified), which cytotoxicity at 10 µM is on record?
**A.** Its cytotoxicity at 10 µM is -18.9%.

**Q.** For `CC(C)(C)C(=O)N1CCC(n2nc(-c3ccco3)ccc2=O)CC1`, which cytotoxicity at 10 µM is on record?
**A.** The cytotoxicity at 10 µM was -15.4%.

**Q.** Which cytotoxicity at 10 µM does the source give for `CC(C)(C)OC(=O)N1CCN(c2nnc(Br)s2)CC1` here?
**A.** The cytotoxicity at 10 µM was 10.8%.

**Q.** Which cytotoxicity at 10 µM does the source give for `O=C(O)c1cnc(OCC2CC2)c(Br)c1` here?
**A.** Its cytotoxicity at 10 µM is 9.38%.

**Q.** Which cytotoxicity at 10 µM does the source give for `O=C(c1ccco1)N(c1ccc(F)cn1)C1CCOCC1` here?
**A.** Its cytotoxicity at 10 µM is -19.8%.

**Q.** For `O=C(COC1CCCCC1)Nc1ccn(CCc2ccncc2)n1`, which cytotoxicity at 10 µM is on record?
**A.** The cytotoxicity at 10 µM was -3.87%.

**Q.** With `Clc1ccc(N2CCN(CCCN3CCCCC3)CC2)nc1` as the compound, how does the cytotoxicity at 10 µM read?
**A.** The cytotoxicity at 10 µM was 0.563%.

**Q.** For `O=C1COc2cc(C(=O)N3CCCC(n4ccnc4)C3)ccc2N1` (stereo unspecified), which cytotoxicity at 10 µM is on record?
**A.** The cytotoxicity at 10 µM was 1.75%.

**Q.** Which cytotoxicity at 10 µM does the source give for `COc1ccc(C)cc1CN(CC(N)=O)C(C)C` here?
**A.** Its cytotoxicity at 10 µM is -0.846%.

**Q.** With `CC1CN(C(=O)Nc2cc(C(F)(F)F)c[nH]c2=O)CCO1` (stereo unspecified) as the compound, how does the cytotoxicity at 10 µM read?
**A.** Its cytotoxicity at 10 µM is 3.44%.

**Q.** For `CCN(CC)C1CCN(C(=O)NCc2cccc(NC(C)=O)c2)C1` (stereo unspecified), which cytotoxicity at 10 µM is on record?
**A.** The cytotoxicity at 10 µM was 4.55%.

**Q.** For `NC(=O)C1CCN(c2ccc3cc(Br)ccc3n2)C1` (stereo unspecified), which cytotoxicity at 10 µM is on record?
**A.** The cytotoxicity at 10 µM was 7.87%.

**Q.** With `CC1COc2ccccc2N1C(=O)c1ccnc(-n2cncn2)c1` (stereo unspecified) as the compound, how does the cytotoxicity at 10 µM read?
**A.** The cytotoxicity at 10 µM was 12.5%.

**Q.** For `COc1cc(CN(C)C(=O)NCc2cccnc2OC)ccc1SC`, which cytotoxicity at 10 µM is on record?
**A.** Its cytotoxicity at 10 µM is -8.82%.

**Q.** With `Cc1ccc(CNC(C)c2nnc3n2CCCC3)o1` (stereo unspecified) as the compound, how does the cytotoxicity at 10 µM read?
**A.** The cytotoxicity at 10 µM was -7.17%.

**Q.** Which cytotoxicity at 10 µM does the source give for `CC(C)(O)CNC(=O)NCc1nccn1CCc1ccccc1` here?
**A.** Its cytotoxicity at 10 µM is 3.04%.

**Q.** For `CN(C(=O)NCc1nccn1CCc1ccccc1)C1CCC1`, which cytotoxicity at 10 µM is on record?
**A.** The cytotoxicity at 10 µM was 1.96%.

**Q.** For `O=C(NCc1nccn1CCc1ccccc1)NCC1(O)CCC1`, which cytotoxicity at 10 µM is on record?
**A.** The cytotoxicity at 10 µM was -2.97%.

**Q.** With `CC(C)C(C)NC(=O)Nc1ccc(CS(=O)(=O)C(C)C)cc1` (stereo unspecified) as the compound, how does the cytotoxicity at 10 µM read?
**A.** The cytotoxicity at 10 µM was -1.28%.

**Q.** Which cytotoxicity at 10 µM does the source give for `CC1CN(C)c2ccccc2CN1C(=O)c1cscn1` (stereo unspecified) here?
**A.** Its cytotoxicity at 10 µM is -1.03%.

**Q.** With `CC(C)C(NC(=O)c1ccccc1F)C(=O)N1CCC2(CC1)OCCO2` (stereo unspecified) as the compound, how does the cytotoxicity at 10 µM read?
**A.** The cytotoxicity at 10 µM was 7.04%.

**Q.** Which cytotoxicity at 10 µM does the source give for `O=C(Nc1cccn(Cc2ccccc2)c1=O)c1ccncc1F` here?
**A.** Its cytotoxicity at 10 µM is 14.8%.

**Q.** With `Cc1ccc(CCC(C)NC2CCN(C(N)=O)CC2)cc1` (stereo unspecified) as the compound, how does the cytotoxicity at 10 µM read?
**A.** Its cytotoxicity at 10 µM is -0.613%.

**Q.** Which cytotoxicity at 10 µM does the source give for `Cc1cc(CNc2ccc3nc(C)sc3c2)no1` here?
**A.** Its cytotoxicity at 10 µM is -5.2%.

**Q.** For `CN(C)c1cccc(CNC(=O)Nc2ccc3[nH]nnc3c2)n1`, which cytotoxicity at 10 µM is on record?
**A.** The cytotoxicity at 10 µM was 3.15%.

**Q.** With `Cc1nc(CNC(C(=O)N2CCOCC2)c2ccccc2)cs1` (stereo unspecified) as the compound, how does the cytotoxicity at 10 µM read?
**A.** Its cytotoxicity at 10 µM is 7.33%.

**Q.** Which cytotoxicity at 10 µM does the source give for `COC(=O)N1CCCC(C(=O)N2CCCCC2)C1` (stereo unspecified) here?
**A.** Its cytotoxicity at 10 µM is -8.58%.
